From PubChem BioAssay AID488992 (Sanford-Burnham Center for Chemical Genomics, 2010)
Active and inactive are the calls of the source.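 The calls were made as follows: active = IC50 below 20 µM; inactive = the rest.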

Target: Apelin receptor (Homo sapiens) (UniProt P35414)
Assay: APJ antagonists, beta-arrestin recruitment, SAR follow-up, cell-based, luminescence, set 3 (AID 488992)
Details: CHO-K1 AGTRL-1 PathHunter beta-arrestin
How it was run: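 test system = CHO-K1 APJ beta-arrestin complementation cells | also added = apelin-13, 10 nM final | doses = test compounds as dose-response series | timing = overnight cell seeding, 90 min compound-agonist exposure at 25 °C | detection = luminescence from beta-gal complementation, read 60 min after detection reagent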

Chain of Apelin receptor (Homo sapiens) (P35414 whole entry, looked up): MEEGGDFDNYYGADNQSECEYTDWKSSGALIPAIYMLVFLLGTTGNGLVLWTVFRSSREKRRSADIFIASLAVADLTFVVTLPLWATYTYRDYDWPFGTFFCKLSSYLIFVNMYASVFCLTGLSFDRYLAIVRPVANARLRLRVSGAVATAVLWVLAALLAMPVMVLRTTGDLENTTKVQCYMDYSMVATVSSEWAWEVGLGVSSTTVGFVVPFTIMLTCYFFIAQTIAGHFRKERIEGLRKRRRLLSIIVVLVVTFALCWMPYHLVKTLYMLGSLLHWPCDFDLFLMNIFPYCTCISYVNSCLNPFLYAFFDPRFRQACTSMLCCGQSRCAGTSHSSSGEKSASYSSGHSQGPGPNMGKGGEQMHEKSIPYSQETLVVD

IC50 | Structure (SMILES)
> 79 µM (inactive) | Cc1ccnc(SCc2cc(=O)c(OC(=O)c3ccno3)co2)n1
> 79 µM (inactive) | CC(=O)Oc1coc(CSc2nccc(C)n2)cc1=O
> 79 µM (inactive) | Cc1ccnc(SCc2cc(=O)c(OC(=O)C(C)(C)C)co2)n1
> 79 µM (inactive) | Cc1ccnc(SCc2cc(=O)c(OC(=O)C(C)C)co2)n1

The next lines start with the molecule.

Structure (SMILES) | IC50
Cc1ccnc(SCc2cc(=O)c(OCc3ccc(Cl)c([N+](=O)[O-])c3)co2)n1 | > 79 µM (inactive)
COc1cc(CSc2nc(C)cc(C)n2)ccc1OC(=O)c1ccccc1 | > 79 µM (inactive)
O=C(Nc1ccc(CSc2ncccn2)cc1)c1ccccc1 | > 79 µM (inactive)
COc1cc(CSc2nc(C)cc(C)n2)ccc1OC(=O)c1ccc([N+](=O)[O-])cc1 | > 79 µM (inactive)
Cc1ccnc(SCc2cc(=O)c(OC(=O)c3ccc([N+](=O)[O-])o3)co2)n1 | > 79 µM (inactive)
COc1cc(CSc2nc(C)cc(C)n2)ccc1OC(=O)c1cccnc1 | > 79 µM (inactive)
